Screening data as filed in PubChem BioAssay.
STAT3 inh-1: STAT3 signaling inhibition; AID 862; inhibition, % at 5.5 µM; actives 0.89% (n = 190,000); U3A cells, IL-6 STAT3-luciferase reporter, luminescence; host cell line lacks STAT1;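 active means inhibition above the mean inhibition across all screened compounds plus 3 SD, cut at about 44% in these data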;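 further: 0% = DMSO only wells and 100% = 100 µM nifuroxazide control wells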
STAT1 activator: increases IFN-gamma driven STAT1 reporter signal | actives 2.6% (n = 200,000) | NIH 3T3 STAT1-luciferase reporter, luminescence; 100% = IFN-gamma alone, no compound | activation (% of control), % at 5.5 µM;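 active means activation above the screen-wide mean activation plus 3 SD, cut at about 130% in these data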;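 further: raw ratio to IFN-gamma control signal so 100% means no change and 0% no light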
NF-kB expr up: NF-kB expression increase, human neuronal cells; NF-kB reporter expression; stronger effect = higher value; fold change at 12.5 µM; actives 1.6% (n = 190,000); AID 1239; in the data active means fold change above about 3.3
APP 5'UTR act: activates APP 5'UTR luciferase reporter | SH-SY5Y APP 5'UTR luciferase reporter, luminescence; zero percent = DMSO vehicle wells | activation, % at 2 µM | actives 1% (n = 190,000);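 active means activation above a set limit, based on mean plus 3 SD of controls, cut at about 140% in these data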
STAT1 blocker: inhibitors of IFN-gamma induced STAT1 signaling | NIH 3T3 STAT1-luciferase reporter, luminescence | inhibition, % at 5.5 µM | actives 0.35% (n = 200,000);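 active means inhibition above a set limit, the mean inhibition across all tested compounds plus 3 SD, cut at about 34% in these data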;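 further: 0% = IFN-gamma with DMSO and 100% = IFN-gamma with 300 µM nifuroxazide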
STAT3 activator: activators of IL-6 induced STAT3 signaling; U3A cells, IL-6 STAT3-luciferase reporter, luminescence; 100% = signal with IL-6 EC80 alone; activation (% of control), % at 5.6 µM; actives 0.91% (n = 190,000);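 active means activation above the screen-wide mean of compound activation plus 3 SD, cut at about 130% in these data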;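 further: 0% = background luminescence of wells with medium and substrate only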
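Material: STAT3-luciferase reporter U3A cells; Probe or stimulus: IL-6 (33 ng/mL); Incubation: compound pre-incubation 1 h before IL-6, then 6 h stimulation at 37 °C; Technique: luminescence from STAT3-driven luciferase reporter; Evaluation: % activation versus median of IL-6-stimulated wells; Controls: IL-6-only high control.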
STAT3 inh-2: confirmation of STAT3 signaling inhibitors. actives 45% (n = 1,200). U3A cells, IL-6 STAT3 luciferase reporter, luminescence; cell line lacks STAT1. inhibition, % at 5.7 µM. shares compounds with STAT3 inh-1;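 active means inhibition above the hit cutoff computed for the primary STAT3 screen, cut at about 44% in these data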;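 further: 0% = IL-6 plus DMSO and 100% = IL-6 plus nifuroxazide control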
NFkB inh STAT3ct: counter-screen for STAT3 inhibitors: NF-kappaB inhibition; inhibition, % at 5.7 µM; HEK293T NF-kB luciferase reporter, TNF-alpha induced; AID 1308; shares compounds with STAT3 inh-1; actives 36% (n = 1,200);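 active means inhibition above the mean of solvent-only control wells plus 3 SD, cutoff set per campaign, cut at about 13% in these data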;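 further: 0% = TNF-alpha with DMSO and 100% = TNF-alpha with MG high control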
STAT1 inh STAT3c: STAT1 inhibition in STAT3 inhibitor counter-screen; shares compounds with STAT3 inh-1; NIH 3T3 STAT1-luciferase reporter, IFN-gamma induced, luminescence; inhibition, % at 5.7 µM; actives 27% (n = 1,200); AID 1317;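 active means inhibition above the mean plus 3 SD of solvent-only control wells, limit set per screening run, cut at about 16% in these data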;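 further: 0% = DMSO with IFN-gamma and 100% = nifuroxazide control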
* hit, by the source's call; . = no result given. Compounds with a hit are over-represented: about 5.1% of the library has one in this group of screens.

SMILES	STAT3 inh-1	STAT1 activator	NF-kB expr up	APP 5'UTR act	STAT1 blocker	STAT3 activator	STAT3 inh-2	NFkB inh STAT3ct	STAT1 inh STAT3c
COC(=O)CSc1nc(C)c(C)c(C)c1C(N)=O	9	100	0.99	-7	-4	97	.	.	.
NNC(=O)c1cccc(COc2ccc(Br)cc2)c1	79*	71	1.9	105	32	31	71*	33*	31*
C/C(=N\NC(=O)c1ccc(Cl)cc1)c1cccs1	59*	75	5.4*	128	26	52	18	-13	-65
CCc1n[nH]c2c1/C(=N\O)CC(c1ccccc1)C2 (stereo not given)	44*	102	1.1	-2	-2	65	30	10	10
Cc1nc(NCc2ccccn2)c2ccccc2n1	49*	84	0.71	-29	18	62	32	1	12
Cc1ccc(C(=O)Oc2ccccc2N2C(=O)C3CCCCC3C2=O)cc1 (stereo not given)	54*	96	1.2	5	4	60	38	-1	6
CCOC(=O)Cc1csc(N/N=C/c2ccc(C(F)(F)F)cc2)n1	60*	77	1.1	-31	26	57	22	13*	-47
CCCNC(=O)c1ccc(-c2nc3ccccc3s2)s1	75*	88	4.6*	155*	13	39	45*	-12	-106
COc1cccc(N2CCN(c3c4c(nc5ncnn35)CCC4)CC2)c1	56*	93	1.1	-6	8	56	43*	12	17*
O=C1c2ccccc2-c2nnc(-c3ccccc3)cc21	52*	71	3.3*	24	32	59	55*	33*	16*
COc1cc(C)c(Cl)cc1S(=O)(=O)NCc1ccncc1	70*	83	0.86	-14	21	42	66*	19*	21*
O=C(CCC1CCCN(C(=O)c2ccc3c(c2)OCO3)C1)NCc1ccc(F)c(F)c1 (stereo not given)	10	104	1.9	9	-5	96	.	.	.
O=C(CCl)N(c1ccccc1)c1c[nH]c2ccccc12	45*	69	0.41	-32	34	64	31	19*	28*
O=C(O)CNS(=O)(=O)c1ccc(Br)s1	-2	98	1.2	-7	3	107	.	.	.
O=C(Nc1ccc2c(c1)nc1n2CCSC1)c1ccco1	63*	96	2.8	110	4	51	24	-16	-38
Cc1ccc(NC(=O)c2ccc([N+](=O)[O-])o2)c(C)c1	23	108	2	7	-9	85	.	.	.
c1ccc2c(c1)OCCOCCOCCOCCOc1ccccc1OCCOCCOCCO2	6	94	0.89	-6	7	97	.	.	.
CCCOc1ccc(C(=O)Nc2ccc(Cl)cn2)cc1	56*	102	8.6*	137*	-2	56	22	-19	-105
O=C1C2CC=C(Cl)CC2C(=O)N1CCC[n+]1cccc2ccccc21 (stereo not given)	-3	104	1.1	-9	-4	103	.	.	.
Cc1cc(C(=O)CN2CCCC2)c(C)n1-c1ccc(Cl)cc1	-14	96	1.1	-9	4	113	.	.	.
COc1cccc(OC)c1Nc1nc(C)nc2c1nnn2Cc1ccccc1Cl	5	92	0.97	5	7	100	.	.	.
CCC(C(=O)Nc1ccsc1C(=O)OC)c1ccccc1 (stereo not given)	7	96	0.96	1	1	98	.	.	.
